Source: ChEMBL document CHEMBL4765347, “Radiomodulatory effect of a non-electrophilic NQO1 inducer identified in a screen of new 6, 8-diiodoquinazolin-4(3H)-ones carrying a sulfonamide moiety” (Eur J Med Chem, 2020)
Calls of active or inactive are those of the source. The rule behind the calls is not given here.

What was measured:
[1] = Toxicity in Swiss albino mouse assessed as survival rate at 50 mg/kg, ip administered for 5 days and observed for 30 days; format: organism-based; settings: in vivo, 720 h, time 30 day
In short: (§1)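 Albino mice received the compound at 50 mg/kg/day i.p. daily for 5 days, with 10% DMSO i.p. daily as vehicle control; 80 mice were randomised into four groups. Body weight was recorded weekly and survival was checked daily over 30 days. Mice were housed at 25 ± 5 °C, 60 ± 5% humidity and 12 h light/dark, with food and water ad libitum.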

Mus musculus [2] = assay: Antioxidant activity against radiation-induced Swiss albino mouse assessed as decrease in NQO1 level in liver at 50 mg/kg, ip administered for 5 days and irradiated with gamma radiation after 1 hr of compound administration by ELISA relative to control; format: functional; parameters: scale not given: the % may be the effect or the level left; settings: time 5 day
In short: (§2)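 Mice received 50 mg/kg/day i.p. in 10% DMSO for 5 days, plus whole-body 7 Gy 137Cs gamma (0.655 rad/s) 1 h after the last dose. On day 3, five mice per group were anesthetized with urethane. Livers were homogenized in ice-cold 0.1 M PBS pH 7.4. Nrf2 and NQO1 were measured by ELISA, lipid peroxidation as MDA, plus ROS generation. Data are mean ± S.E., one-way ANOVA with Bonferroni.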

[3] = target: Nuclear factor erythroid 2-related factor 2 (Mus musculus) (UniProt Q60795); assay: Activation of Nrf2 in mouse Hepa1c1c7 cells assessed as increase in NQO1 activity at 40 uM using menadione as substrate incubated for 20 mins followed by substrate addition and measured after 30 mins by spectrophotometry relative to control; settings: filed as activator, time 50.0 min
Nuclear factor erythroid 2-related factor 2 (Mus musculus), sequence (Q60795 whole entry, looked up): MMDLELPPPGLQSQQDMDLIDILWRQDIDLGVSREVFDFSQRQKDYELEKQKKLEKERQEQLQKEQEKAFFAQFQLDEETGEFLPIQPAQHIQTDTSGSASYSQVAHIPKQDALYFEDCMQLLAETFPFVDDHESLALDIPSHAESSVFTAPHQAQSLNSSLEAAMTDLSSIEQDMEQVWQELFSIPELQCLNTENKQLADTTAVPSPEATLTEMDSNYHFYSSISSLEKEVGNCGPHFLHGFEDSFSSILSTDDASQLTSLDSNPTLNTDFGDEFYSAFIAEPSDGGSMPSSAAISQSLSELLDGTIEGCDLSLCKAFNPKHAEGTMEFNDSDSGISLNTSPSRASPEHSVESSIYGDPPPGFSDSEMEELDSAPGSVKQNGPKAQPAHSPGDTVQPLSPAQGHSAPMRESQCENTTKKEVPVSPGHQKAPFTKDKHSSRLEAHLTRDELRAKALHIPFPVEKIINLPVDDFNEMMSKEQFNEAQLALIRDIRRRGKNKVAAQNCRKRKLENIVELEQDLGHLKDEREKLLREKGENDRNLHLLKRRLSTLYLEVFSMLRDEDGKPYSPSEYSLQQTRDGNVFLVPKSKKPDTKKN

Nrf2 (Mus musculus) [4] = assay: Activation of Nrf2 in mouse Hepa1c1c7 cells assessed as increase in NQO1 activity at 0.313 uM using menadione as substrate incubated for 20 mins followed by substrate addition and measured after 30 mins by spectrophotometry relative to control; settings: filed as activator, time 50.0 min
Nrf2 (Mus musculus) [5] = assay: Activation of Nrf2 in mouse Hepa1c1c7 cells assessed as increase in NQO1 activity at 20 uM using menadione as substrate incubated for 20 mins followed by substrate addition and measured after 30 mins by spectrophotometry relative to control; settings: filed as activator, time 50.0 min
Nrf2 (Mus musculus) [6] = assay: Activation of Nrf2 in mouse Hepa1c1c7 cells assessed as increase in NQO1 activity at 0.625 uM using menadione as substrate incubated for 20 mins followed by substrate addition and measured after 30 mins by spectrophotometry relative to control; settings: filed as activator, time 50.0 min
[7] = Toxicity in non-irradiated Swiss albino mouse assessed as increase in ROS level at 50 mg/kg, ip administered for 5 days by ELISA; format: organism-based; settings: in vivo, 120 h, time 5 day
In short: (§3)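 Non-irradiated mice were dosed 50 mg/kg/day i.p. (vehicle 10% DMSO) for 5 days and compared with vehicle controls. On day 3, five mice per group were anesthetized with urethane. Liver homogenates (ice-cold 0.1 M PBS pH 7.4, stored −80 °C) were assayed for Nrf2 and NQO1 by ELISA, for MDA as lipid peroxide marker, and for ROS. Data are mean ± S.E., n = 5, ANOVA with Bonferroni.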

Mus musculus [8] = assay: Antioxidant activity against radiation-induced Swiss albino mouse assessed as increase in Nrf2 level in liver at 50 mg/kg, ip administered for 5 days and irradiated with gamma radiation after 1 hr of compound administration by ELISA relative to control; format: functional; settings: time 5 day; in short: as §2
Mus musculus [9] = assay: Antioxidant activity against radiation-induced Swiss albino mouse assessed as decrease in MDA level in liver at 50 mg/kg, ip administered for 5 days and irradiated with gamma radiation after 1 hr of compound administration by ELISA relative to control; format: functional; parameters: scale not given: the % may be the effect or the level left; settings: time 5 day; in short: as §2
[10] = Toxicity in non-irradiated Swiss albino mouse assessed as increase in NQO1 level at 50 mg/kg, ip administered for 5 days by ELISA; format: organism-based; settings: in vivo, 120 h, time 5 day; in short: as §3
[11] = Toxicity in Swiss albino mouse assessed as effect on body weight at 50 mg/kg, ip administered for 5 days and observed for 30 days; format: organism-based; settings: in vivo, 720 h, time 30 day; in short: as §1
Nrf2 (Mus musculus) [12] = assay: Activation of Nrf2 in mouse Hepa1c1c7 cells assessed as increase in NQO1 activity at 2.5 uM using menadione as substrate incubated for 20 mins followed by substrate addition and measured after 30 mins by spectrophotometry relative to control; settings: filed as activator, time 50.0 min
[13] = Toxicity in Swiss albino mouse assessed as effect on liver weight at 50 mg/kg, ip administered for 5 days and observed for 5 days; format: organism-based; settings: in vivo, 120 h, time 5 day
Mus musculus [14] = assay: Effect on hematopoiesis in gamma-irradiated Swiss albino mouse assessed as increase in radiation-reduced HGB count at 50 mg/kg, ip administered for 5 days and irradiated with gamma radiation after 1 hr of compound administration by automated micro-analyzer; format: functional, organism-based; settings: time 5.0 day
In short: (§4)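 Dosing was i.p. 50 mg/kg/day in 10% DMSO for 5 days, followed 1 h after the final injection by 7 Gy whole-body 137Cs gamma irradiation. Complete blood count with platelets (RBC, HGB, PLT, WBC) was done on an automated analyzer 3 days after irradiation. Data are mean ± S.E.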

Mus musculus [15] = assay: Effect on hematopoiesis in gamma-irradiated Swiss albino mouse assessed as increase in radiation-reduced RBC count at 50 mg/kg, ip administered for 5 days and irradiated with gamma radiation after 1 hr of compound administration by automated micro-analyzer; format: functional, organism-based; settings: time 5.0 day; in short: as §4
Nrf2 (Mus musculus) [16] = assay: Activation of Nrf2 in mouse Hepa1c1c7 cells assessed as increase in NQO1 activity using menadione as substrate incubated for 20 mins followed by substrate addition and measured after 30 mins by spectrophotometry; settings: filed as activator, time 50.0 min
Nrf2 (Mus musculus) [17] = assay: Activation of Nrf2 in mouse Hepa1c1c7 cells assessed as increase in NQO1 activity at 10 uM using menadione as substrate incubated for 20 mins followed by substrate addition and measured after 30 mins by spectrophotometry relative to control; settings: filed as activator, time 50.0 min
[18] = Toxicity in ip dosed Swiss albino mouse; format: organism-based; settings: in vivo
Mus musculus [19] = assay: Effect on hematopoiesis in gamma-irradiated Swiss albino mouse assessed as increase in radiation-reduced PLT count at 50 mg/kg, ip administered for 5 days and irradiated with gamma radiation after 1 hr of compound administration by automated micro-analyzer; format: functional, organism-based; settings: time 5.0 day; in short: as §4
Nrf2 (Mus musculus) [20] = assay: Activation of Nrf2 in mouse Hepa1c1c7 cells assessed as increase in NQO1 activity at 5 uM using menadione as substrate incubated for 20 mins followed by substrate addition and measured after 30 mins by spectrophotometry relative to control; settings: filed as activator, time 50.0 min
Nrf2 (Mus musculus) [21] = assay: Activation of Nrf2 in mouse Hepa1c1c7 cells assessed as increase in NQO1 activity at 1.25 uM using menadione as substrate incubated for 20 mins followed by substrate addition and measured after 30 mins by spectrophotometry relative to control; settings: filed as activator, time 50.0 min
[22] = Toxicity in non-irradiated Swiss albino mouse assessed as effect on MDA level at 50 mg/kg, ip administered for 5 days by ELISA; format: organism-based; settings: in vivo, 120 h, time 5 day; in short: as §3
[23] = Toxicity in non-irradiated Swiss albino mouse assessed as decrease in Nrf2 level at 50 mg/kg, ip administered for 5 days by ELISA; format: organism-based; settings: in vivo, 120 h, time 5 day; in short: as §3
Mus musculus [24] = assay: Antioxidant activity against radiation-induced Swiss albino mouse assessed as decrease in ROS level in liver at 50 mg/kg, ip administered for 5 days and irradiated with gamma radiation after 1 hr of compound administration by ELISA relative to control; format: functional; parameters: scale not given: the % may be the effect or the level left; settings: time 5 day; in short: as §2

**Q.** For `COc1cc(NC(=O)CSc2nc3c(I)cc(I)cc3c(=O)n2-c2ccc(S(N)(=O)=O)cc2)cc(OC)c1OC`, which Activity [1] is on record?
**A.** Its Activity is “Non-Toxic”.

**Q.** What about the Activity (Mus musculus [2]) of the same compound?
**A.** Its Activity is 30%.

**Q.** And the T/C [3]?
**A.** Its T/C is 2.42.

**Q.** What about the T/C (Nrf2 (Mus musculus) [4]) of the same compound?
**A.** Its T/C is 1.02.

**Q.** And the T/C (Nrf2 (Mus musculus) [5])?
**A.** Its T/C is 1.98.

**Q.** What about the T/C (Nrf2 (Mus musculus) [6]) of the same compound?
**A.** The T/C was 1.08.

**Q.** What about the Activity [7] of the same compound?
**A.** Its Activity is “Non-Toxic”.

**Q.** And the Activity (Mus musculus [8])?
**A.** The Activity was 19%.

**Q.** And the Activity (Mus musculus [9])?
**A.** Its Activity is 28%.

**Q.** What about the Activity [10] of the same compound?
**A.** The Activity was “Non-Toxic”.

**Q.** And the Activity [11]?
**A.** The Activity was “Non-Toxic”.

**Q.** What about the T/C (Nrf2 (Mus musculus) [12]) of the same compound?
**A.** The T/C was 1.16.

**Q.** What about the Activity [13] of the same compound?
**A.** The Activity was “Non-Toxic”.

**Q.** What about the Activity (Mus musculus [14]) of the same compound?
**A.** Its Activity is “Active”.

**Q.** What about the Activity (Mus musculus [15]) of the same compound?
**A.** The Activity was “Active”.

**Q.** What about the Activity (Nrf2 (Mus musculus) [16]) of the same compound?
**A.** Its Activity is “Dose-dependent effect”.

**Q.** What about the CD (Nrf2 (Mus musculus) [16]) of the same compound?
**A.** The CD was 20 µM.

**Q.** And the T/C (Nrf2 (Mus musculus) [17])?
**A.** Its T/C is 1.43.

**Q.** And the LD50 [18]?
**A.** Its LD50 is 500 mg/kg.

**Q.** And the Activity (Mus musculus [19])?
**A.** The Activity was “Active”.

**Q.** And the T/C (Nrf2 (Mus musculus) [20])?
**A.** The T/C was 1.24.

**Q.** What about the T/C (Nrf2 (Mus musculus) [21]) of the same compound?
**A.** Its T/C is 1.1.

**Q.** What about the Activity [22] of the same compound?
**A.** The Activity was “Non-Toxic”.

**Q.** And the Activity [23]?
**A.** Its Activity is “Non-Toxic”.

**Q.** And the Activity (Mus musculus [24])?
**A.** Its Activity is 23%.
